In ChEMBL document CHEMBL3616466, “Pyrazolo[3,4-h]quinolines promising photosensitizing agents in the treatment of cancer” (Eur J Med Chem, 2015):
The source made the active and inactive calls. The calls are words filed in the database; no cut-off is given here.

Tests used:
Jurkat [1] = assay: Photocytotoxicity against human Jurkat cells assessed as growth inhibition at 2.5 J/cm'2 irradiation for 30 mins followed by drug treated for 72 hrs by MTT assay; type: functional; conditions: light or radiation study
Outline: (§1)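 Cells seeded at 5 × 10³ per well and pre-incubated 24 h. Drug dilutions in HBSS (pH 7.2, from DMSO stock) added for 30 min at 37 °C, then UV-A irradiation at the stated dose. Drug solution then replaced with culture medium and plates incubated 72 h. Viability by MTT; GI50 from concentration series.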

Jurkat [2] = assay: Photocytotoxicity against human Jurkat cells assessed as growth inhibition at 1.25 J/cm'2 irradiation for 30 mins followed by drug treated for 72 hrs by MTT assay; type: functional; conditions: light or radiation study; outline: as §1
HL-60 [3] = assay: Photocytotoxicity against human HL60 cells assessed as growth inhibition at 2.5 J/cm'2 irradiation for 30 mins followed by drug treated for 72 hrs by MTT assay; type: functional; conditions: HL-60, light or radiation study; outline: as §1
HL-60 [4] = assay: Photocytotoxicity against human HL60 cells assessed as growth inhibition at 1.25 J/cm'2 irradiation for 30 mins followed by drug treated for 72 hrs by MTT assay; type: functional; conditions: HL-60, light or radiation study; outline: as §1
MCF7 [5] = assay: Photocytotoxicity against human MCF7 cells assessed as growth inhibition at 3.75 J/cm'2 irradiation for 30 mins followed by drug treated for 72 hrs by MTT assay; type: functional; conditions: MCF7, light or radiation study; outline: as §1
MCF7 [6] = assay: Photocytotoxicity against human MCF7 cells assessed as growth inhibition at 2.5 J/cm'2 irradiation for 30 mins followed by drug treated for 72 hrs by MTT assay; type: functional; conditions: MCF7, light or radiation study; outline: as §1
A549 [7] = assay: Photocytotoxicity against human A549 cells assessed as growth inhibition at 3.75 J/cm'2 irradiation for 30 mins followed by drug treated for 72 hrs by MTT assay; type: functional; conditions: A549, light or radiation study; outline: as §1
A549 [8] = assay: Photocytotoxicity against human A549 cells assessed as growth inhibition at 2.5 J/cm'2 irradiation for 30 mins followed by drug treated for 72 hrs by MTT assay; type: functional; conditions: A549, light or radiation study; outline: as §1
LoVo [9] = assay: Photocytotoxicity against human LoVo cells assessed as growth inhibition at 3.75 J/cm'2 irradiation for 30 mins followed by drug treated for 72 hrs by MTT assay; type: functional; conditions: light or radiation study; outline: as §1
LoVo [10] = assay: Photocytotoxicity against human LoVo cells assessed as growth inhibition at 2.5 J/cm'2 irradiation for 30 mins followed by drug treated for 72 hrs by MTT assay; type: functional; conditions: light or radiation study; outline: as §1
A549 [11] = assay: Photocytotoxicity against human A549 cells assessed as inhibition of colony formation at 2.5 J/cm'2 irradiation after 1 to 2 weeks using crystal violet staining by optical microscopy; type: functional, cell-based
Outline: (§2)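 A-549 cells (10 × 10³) plated in dishes. After 24 h, irradiated at 2.5 J/cm² with compound at varying concentrations. Medium replaced, then cultured 1–2 weeks with medium changes every 2–3 days. Stained with crystal violet; colonies of ≥50 cells counted visually. Expressed as % of untreated cells; mean ± SEM of three experiments.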

[12] = Induction of singlet oxygen generation measured after UV-A irradiation by RNO bleaching assay; type: physicochemical
Outline: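 Compound (2.2 × 10⁻⁵ M), RNO (4 × 10⁻⁵ M) and imidazole (4 × 10⁻⁵ M) in phosphate buffer pH 7.3 irradiated with increasing UV-A doses. Absorbance read at 440 nm; reported as % RNO bleaching.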

[13] = Induction of superoxide anion generation measured after UV-A irradiation by NBT reduction assay; type: physicochemical
Outline: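 Compound (10⁻⁵ M) with nitroblue tetrazolium (1.6 × 10⁻⁴ M) in carbonate buffer pH 10 irradiated with increasing UV-A doses. Absorbance at 560 nm followed as the superoxide read-out.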

Jurkat [14] = assay: Induction of apoptosis in human Jurkat cells assessed as reduction in alive cells using Annexin-V and propidium iodide staining at 1 to 2 uM measured 24 hrs post 2.5 J/cm'2 irradiation by flow cytometry analysis; type: functional, cell-based
Outline: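 Jurkat cells irradiated (2.5 J/cm²) with compound at 1 or 2 µM. After 24 h, co-stained with Annexin V-FITC and PI and analysed by flow cytometry (excitation 488 nm; emission 525 and 585 nm). Mean of three independent experiments.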

Jurkat [15] = assay: Induction of apoptosis in human Jurkat cells assessed as increase in cleaved caspase 3 level at 1 uM measured 24 hrs post 2.5 J/cm'2 irradiation by Western blot analysis; type: functional, cell-based
Outline: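 Jurkat cells irradiated (2.5 J/cm²) with compound at 1 µM. At 24 h, cells washed in cold PBS and lysed on ice for 20 min. 20 µg protein run on 8–16% gradient gels and transferred to nitrocellulose. Probed with rabbit anti-caspase-3 and β-actin (1:1000, 2 h), then peroxidase anti-rabbit IgG; ECL detection.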

Jurkat [16] = assay: Induction of apoptosis in human Jurkat cells assessed as reduction in mitochondrial potential at 1 to 2 uM using JC-1 staining measured 24 hrs post 2.5 J/cm'2 irradiation by FACS assay; type: functional, cell-based
Outline: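 At 24 h after 2.5 J/cm² irradiation with compound at 1 or 2 µM, Jurkat cells were pelleted and resuspended in HBSS with 1 µM JC-1. After 10 min at 37 °C, fluorescence read at 530 and 590 nm by flow cytometry. Mean ± SEM, n=3.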

Jurkat [17] = assay: Induction of apoptosis in human Jurkat cells assessed as ROS production at 1 to 2 uM using HE and DCFDA staining measured 24 hrs post 2.5 J/cm'2 irradiation by FACS assay; type: functional, cell-based
Jurkat [18] = assay: Induction of apoptosis in human Jurkat cells assessed as lysosome death at 1 to 2 uM using acridine orange staining measured 24 hrs post 2.5 J/cm'2 irradiation by flow cytometry; type: functional, cell-based
Escherichia coli = assay: Induction of DNA damage in Escherichia coli pBR322 DNA measured at 7.5 J/cm'2 UV-A irradiation by neutral agarose electrophoresis
Outline: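 pBR322 plasmid (100 ng) in 10 mM phosphate buffer pH 7.2 irradiated at 7.5 J/cm² UV-A with compound at a compound/DNA ratio of 3/1. Aliquots incubated at 37 °C with Fpg or Endo III. Run on 1% agarose in TAE at 70 V for 4 h; supercoiled, open circular and linear bands quantified.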

Jurkat [19] = assay: Induction of lipid peroxidation in human Jurkat cells at 2 uM measured 24 hrs post 2.5 J/cm'2 irradiation by TBA assay; type: functional, cell-based
Outline: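 TBA test for TBARS performed on supernatant medium and on cell lysates 24 h post-irradiation. Mean ± SEM of three experiments.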

A549 [20] = assay: Photocytotoxicity against human A549 cells assessed as inhibition of colony formation at 0.0625 to 0.5 uM measured 24 hrs post 2.5 J/cm'2 irradiation after 1 to 2 weeks by optical microscopy; type: functional, cell-based; outline: as §2
MCF7 [21] = assay: Ratio of angelicin GI50 to compound GI50 for human MCF7 cells assessed as growth inhibition at 3.75 J/cm'2 irradiation for 30 mins followed by drug treated for 72 hrs by MTT assay; type: functional
Outline: (§3)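 Cells were pre-incubated 30 min at 37 °C with drug in HBSS, irradiated, then drug replaced with medium. Ratio is angelicin GI50 divided by compound GI50.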

LoVo [22] = assay: Ratio of angelicin GI50 to compound GI50 for human LoVo cells assessed as growth inhibition at 3.75 J/cm'2 irradiation for 30 mins followed by drug treated for 72 hrs by MTT assay; type: functional; outline: as §3
Jurkat [23] = assay: Cytotoxicity against human Jurkat cells assessed as growth inhibition after 72 hrs by MTT assay; type: functional
HL-60 [24] = assay: Cytotoxicity against human HL60 cells assessed as growth inhibition after 72 hrs by MTT assay; type: functional; conditions: HL-60, 72 h
A549 [25] = assay: Cytotoxicity against human A549 cells assessed as growth inhibition after 72 hrs by MTT assay; type: functional; conditions: A549, 72 h
Outline: (§4)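 Cells (5 × 10³ per well) pre-incubated 24 h at 37 °C, 5% CO₂, then exposed in the dark to serial concentrations diluted from DMSO stock into complete medium for 72 h at 37 °C. Viability read by MTT; GI50 derived. LoVo in Ham's F-12, MCF-7 and A-549 in DMEM, all with 10% FBS and penicillin/streptomycin.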

MCF7 [26] = assay: Cytotoxicity against human MCF7 cells assessed as growth inhibition after 72 hrs by MTT assay; type: functional; conditions: MCF7, 72 h; outline: as §4
LoVo [27] = assay: Cytotoxicity against human LoVo cells assessed as growth inhibition after 72 hrs by MTT assay; type: functional; outline: as §4

Compound: COc1ccc(-n2ncc3c2ccc2cc(S(=O)(=O)c4ccccc4)c(=O)n(C)c23)cc1
- GI50 (Jurkat [1]): 250 nM
- GI50 (Jurkat [2]): 580 nM
- GI50 (HL-60 [3]): 440 nM
- GI50 (HL-60 [4]): 610 nM
- GI50 (MCF7 [5]): 140 nM
- GI50 (MCF7 [6]): 290 nM
- GI50 (A549 [7]): 80 nM
- GI50 (A549 [8]): 270 nM
- GI50 (LoVo [9]): 90 nM
- GI50 (LoVo [10]): 190 nM
- Activity (A549 [11]): Dose-dependent effect
- Activity [12]: Active
- Activity [13]: Active
- Activity (Jurkat [14]): Active
- Activity (Jurkat [15]): Active
- Activity (Jurkat [16]): Active
- Activity (Jurkat [17]): Active
- Activity (Jurkat [18]): Active
- Activity (Escherichia coli): inactive
- Activity (Jurkat [19]): Active
- Activity (A549 [20]): Dose-dependent effect
- Ratio IC50 (MCF7 [21]): 10
- Ratio IC50 (LoVo [22]): 12
- GI50 (Jurkat [23]): > 20000 nM
- GI50 (HL-60 [24]): > 20000 nM
- GI50 (A549 [25]): > 20000 nM
- GI50 (MCF7 [26]): 9600 nM
- GI50 (LoVo [27]): > 20000 nM
